Legend:
[1] = biological target: Hepatitis C virus serine protease, NS3/NS4A (Hepatitis C virus, UniProt A3EZI9+D2K2A8, D168A); experiment: Inhibition of HCV genotype 1a NS3/4A protease D168A mutant expressed in Escherichia coli BL21(DE3) using Ac-DE-Dap(QXL 520)-EE-Abu-psi-[COO]AS-C(5-FAMsp)-NH2 as substrate preincubated for 1 hr followed by substrate addition; design: species or system Hepatitis C virus subtype 1a
Summary of the method: (§1)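 Enzyme inhibition constants (Ki) were determined against GT1a NS3/4A protease in three forms: wild type, R155K and D168A.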

Hepatitis C virus [2] = experiment: Selectivity ratio of EC50 for HCV genotype 1b Con1 harboring HCV genotype 1a H77 NS3 D168A mutant infected in human HuH7 cells to EC50 for HCV genotype 1b Con1 harboring HCV genotype 1a H77 wild type NS3 infected in human HuH7 cells; format: functional, Hepacivirus hominis, isolate Con1
Hepatitis C virus [3] = experiment: Selectivity ratio of EC50 for HCV genotype 1b Con1 harboring HCV genotype 1a H77 NS3 A156T mutant infected in human HuH7 cells to EC50 for HCV genotype 1b Con1 harboring HCV genotype 1a H77 wild type NS3 infected in human HuH7 cells; format: functional, Hepacivirus hominis, isolate Con1
Hepatitis C virus [4] = experiment: Selectivity ratio of EC50 for HCV genotype 1b Con1 harboring HCV genotype 1a H77 NS3 R155K mutant infected in human HuH7 cells to EC50 for HCV genotype 1b Con1 harboring HCV genotype 1a H77 wild type NS3 infected in human HuH7 cells; format: functional, Hepacivirus hominis, isolate Con1
Hepatitis C virus [5] = experiment: Selectivity ratio of EC50 for HCV genotype 1b Con1 harboring HCV genotype 1a H77 NS3 D168V mutant infected in human HuH7 cells to EC50 for HCV genotype 1b Con1 harboring HCV genotype 1a H77 wild type NS3 infected in human HuH7 cells; format: functional, Hepacivirus hominis, isolate Con1
[6] = biological target: Hepatitis C virus serine protease, NS3/NS4A (Hepatitis C virus, UniProt A3EZI9+D2K2A8); experiment: Inhibition of wild type HCV genotype 1a NS3/4A protease expressed in Escherichia coli BL21(DE3) using Ac-DE-Dap(QXL 520)-EE-Abu-psi-[COO]AS-C(5-FAMsp)-NH2 as substrate preincubated for 1 hr followed by substrate addition; design: species or system Hepatitis C virus subtype 1a; summary of the method: as §1
[7] = biological target: Hepatitis C virus serine protease, NS3/NS4A (Hepatitis C virus, UniProt A3EZI9+D2K2A8, R155K); experiment: Inhibition of HCV genotype 1a NS3/4A protease R155K mutant expressed in Escherichia coli BL21(DE3) using Ac-DE-Dap(QXL 520)-EE-Abu-psi-[COO]AS-C(5-FAMsp)-NH2 as substrate preincubated for 1 hr followed by substrate addition; design: species or system Hepatitis C virus subtype 1a; summary of the method: as §1
Hepatitis C virus [8] = experiment: Antiviral activity against HCV genotype 1b Con1 harboring HCV genotype 1a H77 wild type NS3 infected in human HuH7 cells assessed as inhibition of viral replication after 96 hrs by luciferase reporter gene assay; format: functional, organism-based, Hepacivirus hominis; conditions: isolate Con1, Huh-7, 96 h
Summary of the method: (§2)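 Cell-based replicon antiviral assays against wild-type HCV and the R155K, A156T, D168A and D168V variants. Potency was expressed as EC50.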

Hepatitis C virus [9] = experiment: Antiviral activity against HCV genotype 1b Con1 harboring HCV genotype 1a H77 NS3 D168A mutant infected in human HuH7 cells assessed as inhibition of viral replication after 96 hrs by luciferase reporter gene assay; format: functional, organism-based, Hepacivirus hominis; conditions: isolate Con1, Huh-7, 96 h; summary of the method: as §2
Hepatitis C virus [10] = experiment: Antiviral activity against HCV genotype 1b Con1 harboring HCV genotype 1a H77 NS3 R155K mutant infected in human HuH7 cells assessed as inhibition of viral replication after 96 hrs by luciferase reporter gene assay; format: functional, organism-based, Hepacivirus hominis; conditions: isolate Con1, Huh-7, 96 h; summary of the method: as §2
Hepatitis C virus [11] = experiment: Antiviral activity against HCV genotype 1b Con1 harboring HCV genotype 1a H77 NS3 D168V mutant infected in human HuH7 cells assessed as inhibition of viral replication after 96 hrs by luciferase reporter gene assay; format: functional, organism-based, Hepacivirus hominis; conditions: isolate Con1, Huh-7, 96 h; summary of the method: as §2
Hepatitis C virus [12] = experiment: Antiviral activity against HCV genotype 1b Con1 harboring HCV genotype 1a H77 NS3 A156T mutant infected in human HuH7 cells assessed as inhibition of viral replication after 96 hrs by luciferase reporter gene assay; format: functional, organism-based, Hepacivirus hominis; conditions: isolate Con1, Huh-7, 96 h; summary of the method: as §2

SMILES	Ki [1] [nM]	Ratio EC50 (Hepatitis C virus [2])	Ratio EC50 (Hepatitis C virus [3])	Ratio EC50 (Hepatitis C virus [4])	Ratio EC50 (Hepatitis C virus [5])	Ki [6] [nM]	Ki [7] [nM]	EC50 (Hepatitis C virus [8]) [nM]	EC50 (Hepatitis C virus [9]) [nM]	EC50 (Hepatitis C virus [10]) [nM]	EC50 (Hepatitis C virus [11]) [nM]	EC50 (Hepatitis C virus [12]) [nM]
CCc1nc2ccc(OC)cc2nc1O[C@@H]1C[C@H]2C(=O)N[C@]3(C(=O)NS(=O)(=O)C4CC4)C[C@H]3/C=C\CCCCC[C@H](NC(=O)OC(C)(C)C)C(=O)N2C1	91	19	29	5.5	28	2	3.1					
C=C[C@@H]1C[C@]1(NC(=O)[C@@H]1C[C@@H](Oc2nc3cc(OC)ccc3nc2C(F)(F)F)CN1C(=O)[C@@H](NC(=O)OC1CCCC1)C(C)(C)C)C(=O)NS(=O)(=O)C1(C)CC1	516					22	22					
C=C[C@@H]1C[C@]1(NC(=O)[C@@H]1C[C@@H](Oc2nc3cc(OC)ccc3nc2CC)CN1C(=O)[C@@H](NC(=O)OC1CCCC1)C(C)(C)C)C(=O)NS(=O)(=O)C1CC1	350					9.8	15					
C=C[C@@H]1C[C@]1(NC(=O)[C@@H]1C[C@@H]2CN1C(=O)[C@H](C(C)(C)C)NC(=O)O[C@@H]1C[C@H]1CCCCCc1nc3ccc(OC)cc3nc1O2)C(=O)NS(=O)(=O)C1(C)CC1								0.12	11	1.9	5.3	200
C=C[C@@H]1C[C@]1(NC(=O)[C@@H]1C[C@@H](Oc2nc3cc(OC)ccc3nc2C)CN1C(=O)[C@@H](NC(=O)OC1CCCC1)C(C)(C)C)C(=O)NS(=O)(=O)C1CC1	144	10	16	4.8	15	9.2	9.6	10	101	48	150	164
C=C[C@@H]1C[C@]1(NC(=O)[C@@H]1C[C@@H](Oc2nc3cc(OC)ccc3nc2C(C)C)CN1C(=O)[C@@H](NC(=O)OC1CCCC1)C(C)(C)C)C(=O)NS(=O)(=O)C1(C)CC1	1000					21	43					
C=C[C@@H]1C[C@]1(NC(=O)[C@@H]1C[C@@H](Oc2nc3cc(OC)ccc3nc2C)CN1C(=O)[C@@H](NC(=O)OC(C)(C)C)C(C)(C)C)C(=O)NS(=O)(=O)C1CC1	290					18	8.5					
C=C[C@@H]1C[C@]1(NC(=O)[C@@H]1C[C@@H](Oc2nc3cc(OC)ccc3nc2Cl)CN1C(=O)[C@@H](NC(=O)OC(C)(C)C)C(C)(C)C)C(=O)NS(=O)(=O)C1(C)CC1	119	4.8	16	1.6	1.9	6.1	3.8	6.3	30	10	12	100
C=C[C@@H]1C[C@]1(NC(=O)[C@@H]1C[C@@H](Oc2nc3cc(OC)ccc3nc2CC)CN1C(=O)[C@@H](NC(=O)OC(C)(C)C)C(C)(C)C)C(=O)NS(=O)(=O)C1CC1	642	>21	3	2.1	>21	19	17	24	> 500	50	> 500	73
C=C[C@@H]1C[C@]1(NC(=O)[C@@H]1C[C@@H](Oc2nc3cc(OC)ccc3nc2C(F)(F)F)CN1C(=O)[C@@H](NC(=O)OC(C)(C)C)C(C)(C)C)C(=O)NS(=O)(=O)C1(C)CC1	513					46	12					
C=C[C@@H]1C[C@]1(NC(=O)[C@@H]1C[C@@H](Oc2nc3cc(OC)ccc3nc2Cl)CN1C(=O)[C@@H](NC(=O)OC(C)(C)C)C(C)(C)C)C(=O)NS(=O)(=O)C1CC1	128	5.8	16	1.5	1.8	7.8	2.2	6.6	38	10	12	107
C=C[C@@H]1C[C@]1(NC(=O)[C@@H]1C[C@@H](Oc2nc3cc(OC)ccc3nc2CC)CN1C(=O)[C@@H](NC(=O)OC1CCCC1)C(C)(C)C)C(=O)NS(=O)(=O)C1(C)CC1	145					6.9	13					
C=C[C@@H]1C[C@]1(NC(=O)[C@@H]1C[C@@H](Oc2nc3cc(OC)ccc3nc2C)CN1C(=O)[C@@H](NC(=O)OC(C)(C)C)C(C)(C)C)C(=O)NS(=O)(=O)C1(C)CC1	265					14	14					
C=C[C@@H]1C[C@]1(NC(=O)[C@@H]1C[C@@H](Oc2nc3cc(OC)ccc3nc2C(C)C)CN1C(=O)[C@@H](NC(=O)OC(C)(C)C)C(C)(C)C)C(=O)NS(=O)(=O)C1CC1	1090					32	49					
C=C[C@@H]1C[C@]1(NC(=O)[C@@H]1C[C@@H](Oc2nc3cc(OC)ccc3nc2C(C)C)CN1C(=O)[C@@H](NC(=O)OC(C)(C)C)C(C)(C)C)C(=O)NS(=O)(=O)C1(C)CC1	1180					29	27					
C=C[C@@H]1C[C@]1(NC(=O)[C@@H]1C[C@@H](Oc2nc3cc(OC)ccc3nc2C(F)(F)F)CN1C(=O)[C@@H](NC(=O)OC1CCCC1)C(C)(C)C)C(=O)NS(=O)(=O)C1CC1	703					34	26					
C=C[C@@H]1C[C@]1(NC(=O)[C@@H]1C[C@@H](Oc2nc3cc(OC)ccc3nc2C(F)(F)F)CN1C(=O)[C@@H](NC(=O)OC(C)(C)C)C(C)(C)C)C(=O)NS(=O)(=O)C1CC1	723					87	24					
C=C[C@@H]1C[C@]1(NC(=O)[C@@H]1C[C@@H](Oc2nc3cc(OC)ccc3nc2C(C)C)CN1C(=O)[C@@H](NC(=O)OC1CCCC1)C(C)(C)C)C(=O)NS(=O)(=O)C1CC1	985					17	55					
C=C[C@@H]1C[C@]1(NC(=O)[C@@H]1C[C@@H](Oc2nc3cc(OC)ccc3nc2CC)CN1C(=O)[C@@H](NC(=O)OC(C)(C)C)C(C)(C)C)C(=O)NS(=O)(=O)C1(C)CC1	385					16	14					
